Source: ChEMBL document CHEMBL1154427, “Impact of dual infections on chemotherapeutic efficacy in BALB/c mice infected with major genotypes of Trypanosoma cruzi” (2007)

Key:
Type in all cases: functional
Trypanosoma cruzi [1] = assay: Antimicrobial activity against Trypanosoma cruzi 1 and Trypanosoma cruzi dually infected in BALB/c mouse assessed as cure rate
How it was run: (§1)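 Mice counted cured when fresh blood examination, hemoculture, blood PCR, ELISA and FC-ALTA were all negative. Mice negative by parasitology and FC-ALTA but positive by ELISA were counted as dissociated and also cured. Observed cure rate per group = cured animals / total infected treated animals × 100. Each genotype combination was run in replicate batches.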

Trypanosoma cruzi [2] = assay: Antimicrobial activity against Trypanosoma cruzi and Trypanosoma cruzi 2 dually infected in BALB/c mouse assessed as cure rate; how it was run: as §1
Trypanosoma cruzi [3] = assay: Antimicrobial activity against Trypanosoma cruzi 1 dually infected in BALB/c mouse assessed as cure rate; how it was run: as §1
Trypanosoma cruzi [4] = assay: Antimicrobial activity against Trypanosoma cruzi infected in BALB/c mouse assessed as cure rate; how it was run: as §1
Trypanosoma cruzi [5] = assay: Antimicrobial activity against Trypanosoma cruzi genotype 19 infected in BALB/c mouse assessed as cure rate; how it was run: as §1
Trypanosoma cruzi [6] = assay: Antimicrobial activity against Trypanosoma cruzi infected in BALB/c mouse assessed as parasitemia remaining by FC-ALTA
How it was run: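 Flow cytometric detection of antibodies to live trypomastigotes, microplate format, on sera taken 3 months after treatment and diluted 1:1,500. IgG was detected with FITC-labelled goat anti-mouse IgG. Read-out was percentage of positive fluorescent parasites, relative to a conjugate-only control; >20% was scored positive. Positive and negative controls ran in each batch.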

Trypanosoma cruzi [7] = assay: Antimicrobial activity against Trypanosoma cruzi genotype 39 infected in BALB/c mouse assessed as cure rate; how it was run: as §1
Trypanosoma cruzi [8] = assay: Antimicrobial activity against Trypanosoma cruzi genotype 19 and genotype 32 dually infected in BALB/c mouse assessed as cure rate; how it was run: as §1
Trypanosoma cruzi [9] = assay: Antimicrobial activity against Trypanosoma cruzi genotype 32 infected in BALB/c mouse assessed as cure rate; how it was run: as §1
Trypanosoma cruzi [10] = assay: Antimicrobial activity against Trypanosoma cruzi Bug2148 cl1 and Trypanosoma cruzi MAS cl11 dually infected in BALB/c mouse assessed as cure rate; how it was run: as §1
Trypanosoma cruzi [11] = assay: Antimicrobial activity against Trypanosoma cruzi 1 infected in BALB/c mouse assessed as cure rate; how it was run: as §1
Trypanosoma cruzi [12] = assay: Antimicrobial activity against Trypanosoma cruzi infected in BALB/c mouse assessed as parasitemia remaining by PCR method
How it was run: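 Orbital sinus blood taken 30 days after treatment into 6 M guanidine–0.2 M EDTA (pH 8.0), 1:2, and kept at room temperature. PCR used primers S35/S36 with 3.5 mM MgCl2: 5 min at 94°C, then 35 cycles of 95°C/65°C/72°C for 1 min each, then 10 min final extension. Products were resolved on 6% polyacrylamide with silver staining.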

Trypanosoma cruzi [13] = assay: Antimicrobial activity against Trypanosoma cruzi 2 infected in BALB/c mouse assessed as cure rate; how it was run: as §1
Trypanosoma cruzi [14] = assay: Antimicrobial activity against Trypanosoma cruzi genotype 19 and genotype 39 dually infected in BALB/c mouse assessed as cure rate; how it was run: as §1
Trypanosoma cruzi [15] = assay: Antimicrobial activity against Trypanosoma cruzi infected in BALB/c mouse assessed as parasitemia remaining in hemoculture
How it was run: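 Orbital sinus blood taken 30 days after treatment was inoculated into 3 ml LIT medium and kept at 28°C. Tubes were checked for parasites at days 30, 60, 90 and 120 of culture.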

Trypanosoma cruzi [16] = assay: Antimicrobial activity against Trypanosoma cruzi 1 and Trypanosoma cruzi 2 dually infected in BALB/c mouse assessed as cure rate; how it was run: as §1
Trypanosoma cruzi [17] = assay: Antimicrobial activity against Trypanosoma cruzi genotype 20 infected in BALB/c mouse assessed as cure rate; how it was run: as §1
Trypanosoma cruzi [18] = assay: Antimicrobial activity against Trypanosoma cruzi infected in BALB/c mouse assessed as parasitemia remaining by ELISA
How it was run: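 Conventional ELISA on sera taken 2 and 3 months after treatment and stored at –20°C. Sera were tested at 1:80 in PBS against an alkaline-extract antigen of Y strain parasites grown to exponential phase in LIT medium. Bound antibody was detected with peroxidase anti-mouse IgG and read at 490 nm. Per-plate cutoff = mean of 10 negative sera + 2 SD.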

Trypanosoma cruzi [19] = assay: Antimicrobial activity against Trypanosoma cruzi genotype 20 and genotype 19 dually infected in BALB/c mouse assessed as cure rate; how it was run: as §1
Trypanosoma cruzi [20] = assay: Antimicrobial activity against Trypanosoma cruzi infected in BALB/c mouse assessed as parasitemia remaining in fresh blood
How it was run: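 Tail-vein blood examined daily by light microscopy for living trypomastigotes up to day 60 after infection.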

Trypanosoma cruzi [21] = assay: Antimicrobial activity against Trypanosoma cruzi OPS21 cl11 and Trypanosoma cruzi MAS cl11 dually infected in BALB/c mouse assessed as cure rate; how it was run: as §1
Trypanosoma cruzi [22] = assay: Antimicrobial activity against Trypanosoma cruzi genotype 39 and genotype 32 dually infected in BALB/c mouse assessed as cure rate; how it was run: as §1

Which Activity (Trypanosoma cruzi [1]) does the source give for `O=C(Cn1ccnc1[N+](=O)[O-])NCc1ccccc1` [BENZNIDAZOLE] here?
The Activity was 24%.

And the Activity (Trypanosoma cruzi [2])?
The Activity was 59.1%.

And the Activity (Trypanosoma cruzi [3])?
Its Activity is <33%.

What about the Activity (Trypanosoma cruzi [4]) of the same molecule?
The Activity was 54.4%.

What about the Activity (Trypanosoma cruzi [5]) of the same molecule?
Its Activity is 70%.

And the Activity (Trypanosoma cruzi [6])?
The Activity was 99%.

What about the Activity (Trypanosoma cruzi [7]) of the same molecule?
Its Activity is 50%.

What about the Activity (Trypanosoma cruzi [8]) of the same molecule?
The Activity was 22.7%.

And the Activity (Trypanosoma cruzi [9])?
The Activity was 70%.

And the Activity (Trypanosoma cruzi [10])?
The Activity was 83.3%.

What about the Activity (Trypanosoma cruzi [11]) of the same molecule?
Its Activity is 35.4%.

What about the Activity (Trypanosoma cruzi [12]) of the same molecule?
Its Activity is 93%.

And the Activity (Trypanosoma cruzi [13])?
The Activity was 70%.

And the Activity (Trypanosoma cruzi [14])?
The Activity was 25.9%.

And the Activity (Trypanosoma cruzi [15])?
Its Activity is 79.3%.

And the Activity (Trypanosoma cruzi [16])?
The Activity was 17.4%.

What about the Activity (Trypanosoma cruzi [17]) of the same molecule?
Its Activity is 0%.

And the Activity (Trypanosoma cruzi [18])?
The Activity was 96.4%.

What about the Activity (Trypanosoma cruzi [19]) of the same molecule?
Its Activity is 0%.

What about the Activity (Trypanosoma cruzi [20]) of the same molecule?
The Activity was 19.8%.

What about the Activity (Trypanosoma cruzi [21]) of the same molecule?
The Activity was 14.3%.

And the Activity (Trypanosoma cruzi [22])?
Its Activity is 59.1%.
